# ABHD4 inh: inhibits mouse alpha/beta hydrolase domain 4 | purified mABHD4, FP-Rh probe fluorescence polarization | inhibition, % at 8.92 µM | AID 720543 | 370,000 tested, 0.54% active;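 active = inhibition exceeding the mean over every tested compound plus 3 SD, cut at about 30% in these data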
#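 Assay system: wild-type mouse ABHD4 protein; compound: single nominal dose of 8.92 µM, 0.89% DMSO final; schedule: 45 min + 60 min at 25 °C; measured by: FP readout, ex 525 nm / em 598 nm; evaluation: % inhibition of FP-Rh probe binding versus controls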
# PRMT1 inh: blocks human protein arginine methyltransferase 1; AID 652257; 370,000 tested, 1.3% active; Q99873; inhibition, % at 2.79 µM; recombinant PRMT1, activity-based probe fluorescence polarization;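 active = inhibition above about 21% made by adding two undisclosed values, limit read from the data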
# Target sequence (Q99873 whole entry, looked up): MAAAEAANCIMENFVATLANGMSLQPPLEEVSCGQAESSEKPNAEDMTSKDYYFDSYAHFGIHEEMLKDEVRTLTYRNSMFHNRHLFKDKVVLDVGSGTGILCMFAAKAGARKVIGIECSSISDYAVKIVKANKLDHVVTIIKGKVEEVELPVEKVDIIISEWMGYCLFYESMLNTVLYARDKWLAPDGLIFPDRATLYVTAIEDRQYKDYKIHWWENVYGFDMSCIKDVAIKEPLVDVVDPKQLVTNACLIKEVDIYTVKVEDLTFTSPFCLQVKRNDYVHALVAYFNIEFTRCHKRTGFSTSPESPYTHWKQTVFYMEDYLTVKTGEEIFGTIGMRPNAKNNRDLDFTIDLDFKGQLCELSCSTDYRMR
# HTRA1 inh: inhibitors of human serine peptidase HTRA1. recombinant HTRA1, FP-rhodamine activity-based probe, fluorescence polarization. 340,000 tested, 0.5% active. inhibition, % at 5.96 µM; in the data active = inhibition above about 36%
# TCR CD3 inh: human TCR-CD3 binding inhibition | TAMRA-labeled TCR probe fluorescence, biochemical | inhibition, % at 9.4 µM | 360,000 tested, 0.37% active;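 note: recombinant mutant TCR 2C K166C tagged with TAMRA read by polarization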
# SIAE inh: inhibitors of human sialic acid acetylesterase SIAE; Q9HAT2; SIAE FP-Rh probe binding, fluorescence polarization; inhibition, % at 9.66 µM; 370,000 tested, 0.69% active;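 active = inhibition above a cutoff: mean of compounds within the control limits plus 3 SD of those, cut at about 17% in these data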
# HTRA1 inh conf: confirmation of human HTRA1 inhibitors. shares compounds with HTRA1 inh. recombinant HTRA1, FP-rhodamine activity-based probe, fluorescence polarization. inhibition, % at 5.96 µM. 1,600 tested, 66% active;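 active = mean inhibition over three repeats above a set limit taken from the earlier primary screen, cut at about 37% in these data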;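 note: inhibitors block probe binding so polarization drops and inhibition rises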
# BSA TAMRA ctr: counter-screen for TCR-CD3 interaction inhibitors: BSA probe. shares compounds with TCR CD3 inh. TAMRA-labeled BSA probe fluorescence counterscreen. inhibition, % at 9.4 µM. 1,200 tested, 10% active. AID 652035; in the data active = inhibition above about 23%
# TCR-CD3 conf: TCR-CD3 interaction inhibition, confirmation | shares compounds with TCR CD3 inh | TAMRA-labeled TCR probe fluorescence binding assay | inhibition, % at 9.4 µM | 1,200 tested, 48% active
# PRMT1 confirm: confirmation of human PRMT1 inhibitors. shares compounds with PRMT1 inh. recombinant His-PRMT1, activity-based probe fluorescence polarization. inhibition, % at 2.79 µM. 3,300 tested, 42% active;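 active = mean inhibition across replicates above the hit cutoff derived for the earlier primary screen, cut at about 22% in these data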
# Hits are given with their value; - = inactive; . = no result given. Shown are actives, neighbours in structure and some others; about 2.5% of the full set was active somewhere. Cut-off read from the data, not from the text of the source, unless noted: active = inhibition above about 19%; inactive = the rest.
SMILES,ABHD4 inh,PRMT1 inh,HTRA1 inh,TCR CD3 inh,SIAE inh,HTRA1 inh conf,PRMT1 confirm,others
O=C(COc1ncnc2ccccc12)N1CCN(S(=O)(=O)c2ccc(Cl)cc2)CC1,-,-,-,-,-,.,.,
Cc1cc2nc3c(=O)n(C4CCCCC4)c(=O)[nH]c3nc2cc1N,-,94,58,-,-,-,118,
O=C1CC(=Nc2ccc([N+](=O)[O-])cc2)NN1c1c(Cl)cc(Cl)cc1Cl,65,35,49,-,-,-,-,
O=S1(=O)c2ccc(N3CC[C@@H](O)C3)cc2O[C@H]2CCN1C2,-,-,.,.,-,.,.,
Cc1cccc(NC(=O)CSc2nnc(-c3ccco3)c(-c3ccco3)n2)c1C,.,.,50,.,.,-,.,
COc1ccc(/C=C2\SC(=S)N(CC(=O)OCC(=O)Nc3ccc([N+](=O)[O-])cc3OC)C2=O)cc1,-,-,-,-,-,.,.,
Cc1ccc(S(=O)c2ccc([N+](=O)[O-])c3nonc23)cc1 (stereo not given),44,58,43,-,-,73,106,
CNc1ccc(Br)cc(C(=O)/C=C/c2ccc(OC)cc2)c1=O,41,44,45,-,-,-,39,
Cc1onc(-c2ccccc2)c1C(=O)N/N=C/c1cccc(O)c1,-,-,-,-,-,.,.,
CCOc1ccc(-c2cc(C(=O)OC)nc3c2c(=O)n(C)c(=O)n3C)cc1,-,-,-,-,-,.,.,
O=C(O)Cn1c2ccccc2c2ccccc21,-,-,-,-,-,.,.,
Cc1ccccc1NC(=O)Cc1nc(COC(=O)CC(C)c2ccccc2)cs1 (stereo not given),-,-,-,-,-,.,.,
COCC(=O)N(C)C[C@H]1N[C@@](C)(C(=O)OC)[C@H]2C(=O)N(Cc3ccccc3)C(=O)[C@@H]12,-,-,-,-,-,.,.,
CC1(C)CCN2CCC(C)(C)c3c(O)ccc1c32,-,54,66,-,-,-,-,
CC(C)Cn1cc(-c2cccc3nccn23)cn1,-,-,.,-,-,.,.,
O=C(c1cccs1)C1CCN(c2ncnc3sccc23)CC1,-,-,.,.,-,.,.,
CCCC1Nc2ccc(C(=O)O)cc2C2C=CCC12 (stereo not given),.,.,39,.,.,39,.,
COc1cccc(CNc2ccc(N3CCC(C)CC3)cc2)c1OC,-,-,52,-,-,46,.,
CC1=C(C)[N+](=O)C2CCCCC2N1[O-] (stereo not given),-,-,-,-,-,.,.,
O=C(O)c1cc(N2N=C(C(F)(F)F)/C(=C/C=C/c3ccco3)C2=O)ccc1Cl,58,70,41,26,-,-,54,BSA TAMRA ctr=-;TCR-CD3 conf=34
CCOC(=O)c1c(-c2ccccc2)oc2cc(CN(C)C)c(O)c(CN(C)C)c12,-,26,44,-,-,51,-,
O=C(CCCN1C(=O)/C(=C\c2ccco2)SC1=S)Nc1ccc2ccccc2c1,-,-,-,-,-,.,.,
Cc1ccc(S(=O)(=O)N2CCCCC2)cc1NC(=O)c1ccccn1,-,-,-,-,-,.,.,
O=C(Nc1ccnn1C1CCN(C(=O)c2ccc(F)cc2)CC1)C1CCOC1 (stereo not given),-,-,-,-,-,.,.,
Cc1c(N=C2C=C(Br)C(=O)C(Br)=C2)c(=O)n(-c2ccccc2)n1C,69,61,57,46,-,-,49,BSA TAMRA ctr=-;TCR-CD3 conf=-
Fc1ccc(N/N=C/C=C/c2ccccc2)c(F)c1,-,-,-,-,-,.,.,
COC(=O)C[C@@H]1CC[C@H]2[C@@H](COc3ccc(NC(=O)Nc4ccccc4C)cc3C(=O)N2C)O1,-,-,.,.,-,.,.,
CCCCC(=O)NC(c1ccccc1)c1ccc2cccnc2c1O (stereo not given),-,-,39,-,-,57,.,

# Screening results from PubChem BioAssay.
